The text below walks through data of ChEMBL document CHEMBL4020756, “Discovery of novel substituted benzo-anellated 4-benzylamino pyrrolopyrimidines as dual EGFR and VEGFR2 inhibitors” (Bioorg Med Chem Lett, 2017).

Data set [1] concerns the target Vascular endothelial growth factor receptor 2 (Homo sapiens, UniProt P35968). As to the kind of experiment: Inhibition of VEGFR2 (unknown origin) using poly(Glu,Tyr)4:1 as substrate in presence of [gamma-33P]-ATP after 60 mins by scintillation counting analysis. A digest of the protocol:
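Radiometric ATP-competition assay at 30 °C for 60 min. Kinase was 20 ng/50 µL with Poly(Glu,Tyr)4:1 substrate at 125 ng/50 µL. Buffer was 70 mM HEPES-NaOH pH 7.5 with 3 mM MgCl2, 3 mM MnCl2, 3 µM orthovanadate, 1.2 mM DTT, 50 µg/mL PEG20000 and 15 µM [γ-33P]-ATP. The stop was 2% phosphoric acid, and 33Pi incorporation was counted by scintillation. Ten concentrations from 3 nM to 100 µM gave IC50.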

The target of data set [2] is Epidermal growth factor receptor (Homo sapiens, UniProt P00533). As to the kind of experiment: Inhibition of EGFR (unknown origin) using poly(Glu,Tyr)4:1 as substrate in presence of [gamma-33P]-ATP after 60 mins by scintillation counting analysis.
Chain of Epidermal growth factor receptor (P00533 whole entry): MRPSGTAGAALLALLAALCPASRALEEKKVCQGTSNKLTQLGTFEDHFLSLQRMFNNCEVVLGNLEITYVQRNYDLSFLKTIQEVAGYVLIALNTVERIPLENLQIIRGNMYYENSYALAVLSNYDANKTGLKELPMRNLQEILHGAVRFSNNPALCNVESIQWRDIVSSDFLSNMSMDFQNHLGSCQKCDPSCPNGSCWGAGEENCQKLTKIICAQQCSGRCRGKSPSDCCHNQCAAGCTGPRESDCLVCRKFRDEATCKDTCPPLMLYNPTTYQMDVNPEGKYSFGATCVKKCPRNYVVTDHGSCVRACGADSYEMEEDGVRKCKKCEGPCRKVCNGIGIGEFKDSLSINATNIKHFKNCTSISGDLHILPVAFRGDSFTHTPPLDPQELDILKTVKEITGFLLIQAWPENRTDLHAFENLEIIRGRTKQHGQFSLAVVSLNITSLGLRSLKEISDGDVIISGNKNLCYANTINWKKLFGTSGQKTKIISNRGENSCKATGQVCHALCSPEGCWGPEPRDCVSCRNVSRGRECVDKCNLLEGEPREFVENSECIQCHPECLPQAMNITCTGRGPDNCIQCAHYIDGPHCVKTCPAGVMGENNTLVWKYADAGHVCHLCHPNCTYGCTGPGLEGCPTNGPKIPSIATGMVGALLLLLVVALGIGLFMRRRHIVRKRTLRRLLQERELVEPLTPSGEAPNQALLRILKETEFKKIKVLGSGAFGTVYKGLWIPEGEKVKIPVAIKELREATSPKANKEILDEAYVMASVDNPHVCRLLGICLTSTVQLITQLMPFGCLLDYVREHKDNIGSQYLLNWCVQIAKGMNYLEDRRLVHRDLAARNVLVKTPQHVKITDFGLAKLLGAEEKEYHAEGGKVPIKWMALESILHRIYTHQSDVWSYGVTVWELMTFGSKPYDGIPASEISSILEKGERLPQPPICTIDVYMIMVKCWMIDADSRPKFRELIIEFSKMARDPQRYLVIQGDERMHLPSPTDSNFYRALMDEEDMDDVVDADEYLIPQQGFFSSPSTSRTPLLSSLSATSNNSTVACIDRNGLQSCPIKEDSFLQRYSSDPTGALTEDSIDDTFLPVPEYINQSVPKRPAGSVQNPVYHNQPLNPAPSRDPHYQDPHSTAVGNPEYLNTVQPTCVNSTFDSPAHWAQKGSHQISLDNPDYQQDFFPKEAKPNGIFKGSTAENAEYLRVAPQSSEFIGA
Another data set relates to Hs-578T. Nature of the data set: Growth inhibition of human Hs578T cells at 10 uM after 48 hrs by sulforhodamine assay relative to control. The note with it: read-out: GI. In kind it is functional. In outline: (§1)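 Tested at a single 10 µM concentration in the NCI tumour cell panel screen. Growth inhibition was read by sulforhodamine B staining.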
In a further data set the test system is BT-549. As to the kind of experiment: Growth inhibition of human BT549 cells at 10 uM after 48 hrs by sulforhodamine assay relative to control. In kind it is functional. The settings on record: BT-549, 48 h, read-out: GI. A digest of the protocol:
as §1

The subject of another data set is MDA-MB-468. As to the kind of experiment: Growth inhibition of human MDA-MB-468 cells at 10 uM after 48 hrs by sulforhodamine assay relative to control. In kind it is functional. The settings on record: MDA-MB-468, 48 h, read-out: GI. A digest of the protocol:
as §1

The next data set deals with MDA-MB-231. Nature of the data set: Growth inhibition of human MDA-MB-231 cells at 10 uM after 48 hrs by sulforhodamine assay relative to control. In kind it is functional. The note with it: MDA-MB-231, 48 h, read-out: GI. In outline:
as §1

A further data set relates to HOP-62. As to the kind of experiment: Growth inhibition of human HOP62 cells at 10 uM after 48 hrs by sulforhodamine assay relative to control. In kind it is functional. The note with it: HOP-62, 48 h, read-out: GI. A digest of the protocol: as §1
For another data set, the system named is NCI-H460. As to the kind of experiment: Growth inhibition of human NCI-H460 cells at 10 uM after 48 hrs by sulforhodamine assay relative to control. In kind it is functional. The note with it: NCI-H460, 48 h, read-out: GI. A digest of the protocol: as §1
For another data set, the system named is HOP-92. Nature of the data set: Growth inhibition of human HOP92 cells at 10 uM after 48 hrs by sulforhodamine assay relative to control. The note with it: HOP-92, 48 h, read-out: GI. In kind it is functional. In outline:
as §1

Data set [3] addresses Tyrosine-protein kinase JAK2 (Homo sapiens, UniProt O60674). Nature of the data set: Inhibition of JAK2 (unknown origin). A digest of the protocol:
(§2)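 ATP-competition kinase assay run at several inhibitor concentrations. Reduced phosphorylation of the kinase substrate was measured by scintillation counting, and IC50 values were derived.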

The target of data set [4] is Interleukin-1 receptor-associated kinase 1 (Homo sapiens, UniProt P51617). Nature of the data set: Inhibition of IRAK (unknown origin). In outline:
as §2

The target of data set [5] is Mitogen-activated protein kinase kinase kinase 21 (Homo sapiens, UniProt Q5TCX8). As to the kind of experiment: Inhibition of MLK4 (unknown origin). A digest of the protocol: as §2
Chain of Mitogen-activated protein kinase kinase kinase 21 (Q5TCX8 whole entry): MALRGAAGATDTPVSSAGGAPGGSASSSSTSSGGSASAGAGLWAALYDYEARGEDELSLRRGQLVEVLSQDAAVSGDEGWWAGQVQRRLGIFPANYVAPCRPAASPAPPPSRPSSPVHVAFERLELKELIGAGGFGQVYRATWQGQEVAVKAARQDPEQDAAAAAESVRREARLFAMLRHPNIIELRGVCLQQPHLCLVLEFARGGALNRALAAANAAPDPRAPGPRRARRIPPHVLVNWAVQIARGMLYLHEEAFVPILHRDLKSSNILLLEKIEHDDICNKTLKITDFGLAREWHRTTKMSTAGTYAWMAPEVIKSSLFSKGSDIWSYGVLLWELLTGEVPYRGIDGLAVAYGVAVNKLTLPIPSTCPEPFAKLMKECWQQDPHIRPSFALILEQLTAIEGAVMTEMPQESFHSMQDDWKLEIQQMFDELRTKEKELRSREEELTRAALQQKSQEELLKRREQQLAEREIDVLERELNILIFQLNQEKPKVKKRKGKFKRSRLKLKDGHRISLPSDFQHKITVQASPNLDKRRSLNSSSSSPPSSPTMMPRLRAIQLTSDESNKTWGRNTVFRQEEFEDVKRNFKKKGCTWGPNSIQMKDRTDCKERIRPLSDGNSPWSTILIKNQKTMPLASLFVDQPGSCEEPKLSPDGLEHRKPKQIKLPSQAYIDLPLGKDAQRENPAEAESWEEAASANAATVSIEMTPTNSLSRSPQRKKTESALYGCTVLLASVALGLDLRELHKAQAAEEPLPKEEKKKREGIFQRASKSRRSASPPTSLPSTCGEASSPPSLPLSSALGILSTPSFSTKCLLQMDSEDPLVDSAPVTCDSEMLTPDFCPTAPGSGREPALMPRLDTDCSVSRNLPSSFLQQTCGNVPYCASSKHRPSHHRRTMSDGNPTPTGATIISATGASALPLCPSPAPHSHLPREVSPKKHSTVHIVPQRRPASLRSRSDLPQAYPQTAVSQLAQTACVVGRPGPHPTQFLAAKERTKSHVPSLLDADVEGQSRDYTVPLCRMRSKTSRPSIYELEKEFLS
Data set [6] addresses Death-associated protein kinase 1 (Homo sapiens, UniProt P53355). Nature of the data set: Inhibition of DAPK1 (unknown origin). A digest of the protocol:
as §2

Data set [7] deals with Dual specificity mitogen-activated protein kinase kinase 1 (Homo sapiens, UniProt Q02750). Nature of the data set: Inhibition of MEK1 (unknown origin). A digest of the protocol:
as §2

Data set [8] has as its target Protein kinase C alpha type (Homo sapiens, UniProt P17252). Nature of the data set: Inhibition of PKC alpha (unknown origin). A digest of the protocol:
as §2

Another data set deals with Myotonin-protein kinase (Homo sapiens, UniProt Q09013). As to the kind of experiment: Inhibition of DMPK (unknown origin). In outline: as §2
For data set [9], the target named is Serine/threonine-protein kinase MARK1 (Homo sapiens, UniProt Q9P0L2). As to the kind of experiment: Inhibition of MARK1 (unknown origin). In outline:
as §2

Data set [10] concerns the target Tyrosine-protein kinase ABL1 (Homo sapiens, UniProt P00519). Nature of the data set: Inhibition of c-Abl (unknown origin). A digest of the protocol: as §2
In the next data set the target is Wee1-like protein kinase (Homo sapiens, UniProt P30291). Nature of the data set: Inhibition of Wee1 (unknown origin). A digest of the protocol:
as §2

The target of data set [11] is Mitogen-activated protein kinase kinase kinase 2 (Homo sapiens, UniProt Q9Y2U5). As to the kind of experiment: Inhibition of MEKK2 (unknown origin). In outline:
as §2

Data set [12] deals with Casein kinase I isoform alpha (Homo sapiens, UniProt P48729). Nature of the data set: Inhibition of CK1 alpha (unknown origin). A digest of the protocol:
as §2

The target of data set [13] is Activin receptor type-1-like (Homo sapiens, UniProt P37023). Nature of the data set: Inhibition of ALK1 (unknown origin). A digest of the protocol: as §2
Data set [14] is described as follows: Solubility of the compound in pH 7.5 HEPES-NaOH buffer at > 100 uM. In kind it is physicochemical.

Chain of Vascular endothelial growth factor receptor 2 (P35968 whole entry): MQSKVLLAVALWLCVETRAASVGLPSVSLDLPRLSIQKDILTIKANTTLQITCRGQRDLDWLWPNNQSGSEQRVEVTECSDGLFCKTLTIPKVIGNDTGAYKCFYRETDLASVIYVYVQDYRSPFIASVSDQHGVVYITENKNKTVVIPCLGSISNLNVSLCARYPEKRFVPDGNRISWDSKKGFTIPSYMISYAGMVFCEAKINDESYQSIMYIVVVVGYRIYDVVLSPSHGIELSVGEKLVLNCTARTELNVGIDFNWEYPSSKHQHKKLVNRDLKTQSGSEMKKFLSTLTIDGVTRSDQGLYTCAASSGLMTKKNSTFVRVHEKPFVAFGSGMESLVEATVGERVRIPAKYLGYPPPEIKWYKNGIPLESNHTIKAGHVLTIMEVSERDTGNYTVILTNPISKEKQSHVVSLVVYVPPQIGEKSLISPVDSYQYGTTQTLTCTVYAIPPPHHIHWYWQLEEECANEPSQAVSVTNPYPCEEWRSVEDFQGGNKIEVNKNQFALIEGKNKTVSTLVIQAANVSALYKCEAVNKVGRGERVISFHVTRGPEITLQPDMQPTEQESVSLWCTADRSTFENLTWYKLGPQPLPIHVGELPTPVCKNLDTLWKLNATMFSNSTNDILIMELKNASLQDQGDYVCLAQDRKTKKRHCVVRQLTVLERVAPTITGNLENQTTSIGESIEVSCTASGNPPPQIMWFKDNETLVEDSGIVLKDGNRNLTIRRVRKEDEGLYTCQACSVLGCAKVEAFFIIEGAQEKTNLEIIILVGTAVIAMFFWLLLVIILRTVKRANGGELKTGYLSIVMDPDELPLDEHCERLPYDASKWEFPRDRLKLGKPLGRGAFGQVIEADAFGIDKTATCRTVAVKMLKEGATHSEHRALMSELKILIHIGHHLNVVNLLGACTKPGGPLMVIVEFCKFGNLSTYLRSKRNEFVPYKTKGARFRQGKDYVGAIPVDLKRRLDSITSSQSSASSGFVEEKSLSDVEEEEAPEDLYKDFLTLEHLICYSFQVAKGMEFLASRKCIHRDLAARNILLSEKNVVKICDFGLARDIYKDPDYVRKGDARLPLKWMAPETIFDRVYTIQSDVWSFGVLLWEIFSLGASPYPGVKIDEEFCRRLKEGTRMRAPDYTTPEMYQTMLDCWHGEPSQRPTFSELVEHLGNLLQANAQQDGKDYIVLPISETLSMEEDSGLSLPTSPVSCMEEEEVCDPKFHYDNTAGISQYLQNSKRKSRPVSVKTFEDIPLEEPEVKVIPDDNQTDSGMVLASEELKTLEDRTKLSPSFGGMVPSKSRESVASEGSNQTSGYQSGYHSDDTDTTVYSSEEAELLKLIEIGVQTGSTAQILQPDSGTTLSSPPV
Chain of Wee1-like protein kinase (P30291 whole entry): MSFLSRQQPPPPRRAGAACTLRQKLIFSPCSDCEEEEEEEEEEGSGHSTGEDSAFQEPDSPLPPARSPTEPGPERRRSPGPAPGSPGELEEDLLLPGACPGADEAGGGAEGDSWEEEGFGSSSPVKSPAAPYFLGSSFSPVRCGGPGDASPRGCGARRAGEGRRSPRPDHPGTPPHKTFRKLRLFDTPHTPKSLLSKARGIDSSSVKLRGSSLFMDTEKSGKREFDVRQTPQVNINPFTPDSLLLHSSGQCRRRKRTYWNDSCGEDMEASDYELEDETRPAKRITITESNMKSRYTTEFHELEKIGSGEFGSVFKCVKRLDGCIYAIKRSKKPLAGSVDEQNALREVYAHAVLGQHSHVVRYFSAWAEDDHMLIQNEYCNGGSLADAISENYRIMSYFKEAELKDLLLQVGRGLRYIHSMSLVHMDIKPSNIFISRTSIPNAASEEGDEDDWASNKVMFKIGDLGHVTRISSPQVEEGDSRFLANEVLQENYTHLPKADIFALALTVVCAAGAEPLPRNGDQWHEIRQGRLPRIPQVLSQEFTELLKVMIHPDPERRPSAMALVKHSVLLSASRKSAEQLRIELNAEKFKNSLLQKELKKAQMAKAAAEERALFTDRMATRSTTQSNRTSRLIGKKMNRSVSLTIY

Consider `Nc1nc(NCc2ccccc2)c2c(n1)[nH]c1ccc(O)cc12`, for which the inhibition constant (Ki) in data set [1] (read-out: Ki) was 2.76 µM; in data set [2] it was 0.7 µM.
Take `Nc1nc(NCCc2ccccc2)c2c(n1)[nH]c1ccc(O)cc12`: the inhibitory constant (Ki) worked out at 4.47 µM in data set [1] (read-out: Ki) and 0.64 µM in [2].
Consider `Nc1nc(NCc2ccc(Cl)cc2)c2c(n1)[nH]c1ccc(O)cc12`, for which the inhibition of growth at 10 µM turned out to be 33% with Hs-578T; 24% in the data set with BT-549; 71% in the data set with MDA-MB-468; 65% with MDA-MB-231; 31% in the data set on HOP-62; 25% in the data set with NCI-H460. Besides, the inhibition of growth at 10 µM with HOP-92 stood at 57%. Besides, the Ki in data set [1] (read-out: Ki) turned out to be 3.24 µM; in data set [2], 0.08 µM.
With `COc1ccc(CNc2nc(N)nc3[nH]c4ccc(O)cc4c23)cc1OC`, the Ki in data set [1] (read-out: Ki) worked out at 11.1 µM; in [2], 3.68 µM.
With `Nc1nc(NCc2ccccc2)c2c(n1)[nH]c1cc(Br)c(O)cc12`, the Ki entry in data set [1] is “Not Active”; in [2] it was 0.37 µM.
In the case of `Nc1nc(NCc2cccc(Cl)c2)c2c(n1)[nH]c1ccc(O)cc12`, the Ki in data set [2] is 0.29 µM.
Turning to `COc1ccc(CNc2nc(N)nc3[nH]c4cc(C)c(O)cc4c23)cc1`, the Ki in data set [2] is 5.95 µM.
As to `COc1cc2[nH]c3nc(N)nc(NCc4ccccc4)c3c2cc1O`, the Ki in data set [1] (read-out: Ki) amounted to 13.4 µM; in data set [2] it was 0.61 µM.
On the same counts, the results for `Cc1ccc(CNc2nc(N)nc3[nH]c4ccc(O)cc4c23)cc1` are 3.26 µM and 0.09 µM.
As for `Cc1cc2[nH]c3nc(N)nc(NCc4ccc(Cl)cc4)c3c2cc1O`, the Ki result in data set [1] is “Not Active”; in data set [2], 0.11 µM.
With `Cc1cc2[nH]c3nc(N)nc(NCc4cccc(Cl)c4)c3c2cc1O`, the Ki in [2] amounted to 0.9 µM.
`COc1cccc(CNc2nc(N)nc3[nH]c4ccc(O)cc4c23)c1`: the values for the Ki in data set [1] (read-out: Ki) and in data set [2] were 3.99 µM and 1.26 µM, respectively.
For `C[C@@H](Nc1nc(N)nc2[nH]c3ccc(O)cc3c12)c1ccccc1`, the Ki was determined as 1.93 µM in [1] (read-out: Ki) and 0.91 µM in data set [2].
`Nc1nc(NCc2ccccc2)c2c(n1)[nH]c1cc(Cl)c(O)cc12`: the inhibition of growth at 10 µM with Hs-578T turned out to be 16%; with BT-549, 21%; in the data set with MDA-MB-468 it was 28%; in the data set on MDA-MB-231 it was 34%; in the data set with HOP-62 it was 20%; in the data set with NCI-H460, 5%. In the data set on HOP-92, the inhibition of growth at 10 µM was found to be 19%. Besides, the Ki result in data set [1] is “Not Active”; in data set [2], 0.27 µM.
Turning to `COc1ccccc1CNc1nc(N)nc2[nH]c3cc(C)c(O)cc3c12`, the Ki stood at 7.24 µM in [1] (read-out: Ki) and 4.03 µM in data set [2].
For `Cc1cc2[nH]c3nc(N)nc(NCc4ccccc4)c3c2cc1O`, in that order: 4.83 µM and 0.64 µM.
For `Cc1ccc(CNc2nc(N)nc3[nH]c4cc(C)c(O)cc4c23)cc1`, the IC50 in data set [3], in data set [4], in data set [5], in [6], in data set [7] and in [8] was over 100 µM throughout. Further, the IC50 (against Myotonin-protein kinase; in data set [9]; in data set [10]; at Wee1-like protein kinase; in [11]; in data set [12]) was over 100 µM in each case. For the same compound, the IC50 in data set [13] is over 100 µM. In addition, the Ki entry in data set [1] is “Not Active”; in data set [2], 5.67 µM. Moreover, the solubility result in data set [14] was “Soluble”.
With `C[C@H](Nc1nc(N)nc2[nH]c3ccc(O)cc3c12)c1ccccc1`, the Ki in data set [1] (read-out: Ki) turned out to be 4.15 µM; in [2], 0.52 µM.
With `COc1ccc(CNc2nc(N)nc3[nH]c4ccc(O)cc4c23)cc1`, the Ki in data set [2] stood at 0.12 µM.
On to `COc1ccccc1CNc1nc(N)nc2[nH]c3ccc(O)cc3c12`, for which the inhibition of growth at 10 µM was 41% in the data set on Hs-578T; 37% in the data set with BT-549; 55% with MDA-MB-468; 73% in the data set with MDA-MB-231; 63% with HOP-62; 82% in the data set with NCI-H460. Besides, in the data set with HOP-92, the inhibition of growth at 10 µM was 66%. Also, the Ki in data set [1] (read-out: Ki) stood at 0.85 µM; in [2] it was 1.87 µM.
